Experiments:
Format in all cases: functional
Mus musculus [1] = assay: Antitumor activity was determined for average weight on day 1 against P-388 leukemia in mice at a dose of 640 mg/kg
How it was run: (§1)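 Male B6D2F1J mice, groups of 5, inoculated ip with 10⁶ P-388 cells on day 0. Drug given ip on days 1-4 (qd × 4) in sterile saline, or in 10% Tween 80 for the poorly water-soluble thioether. Average weight per mouse recorded on day 1, with reweighing on day 7 for percent weight change. Untreated control groups had 10-17 animals per experiment.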

Mus musculus [2] = assay: Antitumor activity was determined for 7-day average percent weight change against P-388 leukemia in mice at a dose of 640 mg/kg
How it was run: (§2)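 Male B6D2F1J mice given 10⁶ P-388 cells ip on day 0, then treated ip once daily on days 1-4 (qd × 4), 5 mice per dose group. Compounds dosed in sterile saline, except one lipophilic thioether given in 10% Tween 80. Mice weighed on days 1 and 7; mean weight per mouse on day 1 and 7-day weight change reported in g and as percent.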

Mus musculus [3] = assay: Percent increase in life span against P-388 leukemia in mice was determined at a dose of 320 mg/kg; details: P388
How it was run: (§3)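 Male B6D2F1J mice, 5 per dose group, received 10⁶ P-388 cells ip on day 0. Dosing was ip qd × 4 on days 1-4 in sterile saline, or 10% Tween 80 for the butyl thioether. Median survival times of treated (T) and untreated control (C, 10-17 mice) groups were compared: %ILS = [(T/C) − 1]100. Weights taken on days 1 and 7.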

Mus musculus [4] = assay: Percent increase in life span against P-388 leukemia in mice was determined at a dose of 80 mg/kg; details: P388; how it was run: as §3
Mus musculus [5] = assay: Antitumor activity was determined for 7-day average percent weight change against P-388 leukemia in mice at a dose of 40 mg/kg; how it was run: as §2
Mus musculus [6] = assay: Antitumor activity was determined for survival range of mice against P-388 leukemia in mice at a dose of 640 mg/kg
How it was run: (§4)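 Male B6D2F1J mice implanted ip with 10⁶ P-388 cells on day 0; test agents given ip on days 1–4 (qd × 4) in sterile saline, or in 10% Tween 80 for the lipophilic thioether. Groups of 5 treated mice, with 10–17 untreated controls per experiment. Mice weighed on days 1 and 7 to give the 7-day weight change in g and %. Survival recorded in days as median and range.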

Mus musculus [7] = assay: Antitumor activity was determined for survival range of mice against P-388 leukemia in mice at a dose of 80 mg/kg
How it was run: (§5)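 Male B6D2F1J mice, 5 per dose group, implanted ip with 10⁶ P-388 leukemia cells on day 0. Drug given ip daily on days 1-4 (qd × 4) in sterile saline, or in 10% Tween 80 for the butyl thioether. Survival range recorded in days. Untreated control groups had 10-17 animals per experiment. Mice weighed on days 1 and 7.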

Mus musculus [8] = assay: Antitumor activity was determined for average 7-day weight change against P-388 leukemia in mice at a dose of 160 mg/kg; how it was run: as §2
Mus musculus [9] = assay: Antitumor activity was determined for average weight on day 1 against P-388 leukemia in mice at a dose of 40 mg/kg; how it was run: as §1
Mus musculus [10] = assay: Antitumor activity was determined for survival range of mice against P-388 leukemia in mice at a dose of 320 mg/kg; how it was run: as §4
Mus musculus [11] = assay: Percent increase in life span against P-388 leukemia in mice was determined at a dose of 640 mg/kg; details: P388; how it was run: as §3
Mus musculus [12] = assay: Antitumor activity was determined for median survival of mice against P-388 leukemia in mice at a dose of 80 mg/kg; how it was run: as §4
Mus musculus [13] = assay: Antitumor activity was determined for 7-day average percent weight change against P-388 leukemia in mice at a dose of 80 mg/kg; how it was run: as §2
Mus musculus [14] = assay: Percent increase in life span against P-388 leukemia in mice was determined at a dose of 40 mg/kg; details: P388; how it was run: as §3
L1210 = assay: Evaluated for cytotoxicity against L1210 mouse leukemia cells; details: read-out: ID50 (the source's name)
How it was run: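 L1210 murine leukemia cells in Eagle's minimal essential medium with 15% fetal calf serum, streptomycin (100 μg/mL), penicillin (100 units/mL) and 0.05 mM 2-mercaptoethanol. Cells counted by Coulter counter after 48 h exposure. ID50 is the 50% growth-inhibitory dose. Triplicate assays, standard deviation ±10%.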

Mus musculus [15] = assay: Antitumor activity was determined for average weight on day 1 against P-388 leukemia in mice at a dose of 80 mg/kg; how it was run: as §1
Mus musculus [16] = assay: Antitumor activity was determined for median survival of mice against P-388 leukemia in mice at a dose of 640 mg/kg; how it was run: as §4
Mus musculus [17] = assay: Antitumor activity was determined for 7-day average percent weight change against P-388 leukemia in mice at a dose of 160 mg/kg; how it was run: as §2
Mus musculus [18] = assay: Antitumor activity was determined for survival range of mice against P-388 leukemia in mice at a dose of 160 mg/kg; how it was run: as §4
Mus musculus [19] = assay: Antitumor activity was determined for average 7-day weight change against P-388 leukemia in mice at a dose of 80 mg/kg; how it was run: as §2
Mus musculus [20] = assay: Percent increase in life span against P-388 leukemia in mice was determined at a dose of 160 mg/kg; details: P388; how it was run: as §3
Mus musculus [21] = assay: Antitumor activity was determined for median survival of mice against P-388 leukemia in mice at a dose of 40 mg/kg; how it was run: as §4
Mus musculus [22] = assay: Antitumor activity was determined for 7-day average percent weight change against P-388 leukemia in mice at a dose of 320 mg/kg; how it was run: as §2
Mus musculus [23] = assay: Antitumor activity was determined for average weight on day 1 against P-388 leukemia in mice at a dose of 160 mg/kg; how it was run: as §2
Mus musculus [24] = assay: Antitumor activity was determined for median survival of mice against P-388 leukemia in mice at a dose of 160 mg/kg; how it was run: as §4
Mus musculus [25] = assay: Antitumor activity was determined for average weight on day 1 against P-388 leukemia in mice at a dose of 320 mg/kg; how it was run: as §1
Mus musculus [26] = assay: Antitumor activity was determined for survival range of mice against P-388 leukemia in mice at a dose of 40 mg/kg; how it was run: as §4
Mus musculus [27] = assay: Antitumor activity was determined for median survival of mice against P-388 leukemia in mice at a dose of 320 mg/kg; how it was run: as §4
Mus musculus [28] = assay: Antitumor activity was determined for average 7-day weight change against P-388 leukemia in mice at a dose of 40 mg/kg; how it was run: as §2
Mus musculus [29] = assay: Antitumor activity was determined for average 7-day weight change against P-388 leukemia in mice at a dose of 8 mg/kg; how it was run: as §2
Mus musculus [30] = assay: Antitumor activity was determined for average weight on day 1 against P-388 leukemia in mice at a dose of 2 mg/kg; how it was run: as §1
Mus musculus [31] = assay: Antitumor activity was determined for survival range of mice against P-388 leukemia in mice at a dose of 2 mg/kg; how it was run: as §4
Mus musculus [32] = assay: Antitumor activity was determined for median survival of mice against P-388 leukemia in mice at a dose of 4 mg/kg; how it was run: as §4
Mus musculus [33] = assay: Antitumor activity was determined for median survival of mice against P-388 leukemia in mice at a dose of 8 mg/kg; how it was run: as §4
Mus musculus [34] = assay: Antitumor activity was determined for survival range of mice against P-388 leukemia in mice at a dose of 8 mg/kg; how it was run: as §5
Mus musculus [35] = assay: Antitumor activity was determined for average weight on day 1 against P-388 leukemia in mice at a dose of 4 mg/kg; how it was run: as §1
Mus musculus [36] = assay: Percent increase in life span against P-388 leukemia in mice was determined at a dose of 4 mg/kg; details: P388; how it was run: as §3
Mus musculus [37] = assay: Antitumor activity was determined for survival range of mice against P-388 leukemia in mice at a dose of 4 mg/kg; how it was run: as §4
Mus musculus [38] = assay: Antitumor activity was determined for average 7-day weight change against P-388 leukemia in mice at a dose of 2 mg/kg; how it was run: as §2
Mus musculus [39] = assay: Percent increase in life span against P-388 leukemia in mice was determined at a dose of 2 mg/kg; details: P388; how it was run: as §3
Mus musculus [40] = assay: Percent increase in life span against P-388 leukemia in mice was determined at a dose of 8 mg/kg; details: P388; how it was run: as §3
Mus musculus [41] = assay: Antitumor activity was determined for 7-day average percent weight change against P-388 leukemia in mice at a dose of 2 mg/kg; how it was run: as §2
Mus musculus [42] = assay: Antitumor activity was determined for 7-day average percent weight change against P-388 leukemia in mice at a dose of 4 mg/kg; how it was run: as §2
Mus musculus [43] = assay: Antitumor activity was determined for median survival of mice against P-388 leukemia in mice at a dose of 2 mg/kg; how it was run: as §4
Mus musculus [44] = assay: Antitumor activity was determined for 7-day average percent weight change against P-388 leukemia in mice at a dose of 8 mg/kg; how it was run: as §2
Mus musculus [45] = assay: Antitumor activity was determined for average weight on day 1 against P-388 leukemia in mice at a dose of 8 mg/kg; how it was run: as §1
Mus musculus [46] = assay: Antitumor activity was determined for average 7-day weight change against P-388 leukemia in mice at a dose of 4 mg/kg; how it was run: as §2
Mus musculus [47] = assay: Antitumor activity was determined for average 7-day weight change against P-388 leukemia in mice at a dose of 320 mg/kg; how it was run: as §2
Mus musculus [48] = assay: Antitumor activity was determined for average 7-day weight change against P-388 leukemia in mice at a dose of 640 mg/kg; how it was run: as §2

Row | SMILES | Average weight (Mus musculus [1]) [g mouse-1] | Weight change (Mus musculus [2]) [%] | ILS at 320 mg/kg (Mus musculus [3]) [%] | ILS at 80 mg/kg (Mus musculus [4]) [%] | Survival range (Mus musculus [6]) | Survival range (Mus musculus [7]) | Average weight (Mus musculus [8]) [g mouse-1] | Survival range (Mus musculus [10]) | ILS at 640 mg/kg (Mus musculus [11]) [%] | Survival median (Mus musculus [12]) | Weight change (Mus musculus [13]) [%] | IC50 (L1210) [µM] | Average weight (Mus musculus [15]) [g mouse-1] | Survival median (Mus musculus [16]) | Weight change (Mus musculus [17]) [%] | Survival range (Mus musculus [18]) | Average weight (Mus musculus [19]) [g mouse-1] | ILS at 160 mg/kg (Mus musculus [20]) [%] | Weight change (Mus musculus [22]) [%] | Average weight (Mus musculus [23]) [g mouse-1] | further results
1 | O=c1[nH]c(=O)n(C2OC[C@@H](O)[C@H]2O)cc1F (stereo partly drawn) | 25.6 | -9 | 41 | 16 | 17 | 11 | 1.6 | 16 | 75 | 14 | 11 | 130 | 24.2 | 21 | 8 | 14 | 2.6 | 25 | 1 | 24.2 | Weight change (Mus musculus [5]): 12%; Average weight (Mus musculus [9]): 25.2 g mouse-1; ILS at 40 mg/kg (Mus musculus [14]): 0%; Survival median (Mus musculus [21]): 12; Survival median (Mus musculus [24]): 15; Average weight (Mus musculus [25]): 25.8 g mouse-1; Survival range (Mus musculus [26]): 12; Survival median (Mus musculus [27]): 17; Average weight (Mus musculus [28]): 3 g mouse-1
2 | O=c1[nH]c(=O)n([C@@H]2O[C@H](CO)[C@@H](O)[C@H]2O)cc1F [5-FLUOROURIDINE] | – | – | – | – | – | – | – | – | – | – | – | 0.0024 | – | – | – | – | – | – | – | – | Average weight (Mus musculus [29]): -6 g mouse-1; Average weight (Mus musculus [30]): 26 g mouse-1; Survival range (Mus musculus [31]): 18; Survival median (Mus musculus [32]): 21; Survival median (Mus musculus [33]): 23; Survival range (Mus musculus [34]): 21; Average weight (Mus musculus [35]): 26.4 g mouse-1; ILS at 4 mg/kg (Mus musculus [36]): 75%; Survival range (Mus musculus [37]): 18; Average weight (Mus musculus [38]): 1.2 g mouse-1; ILS at 2 mg/kg (Mus musculus [39]): 66%; ILS at 8 mg/kg (Mus musculus [40]): 91%; Weight change (Mus musculus [41]): 5%; Weight change (Mus musculus [42]): -12%; Survival median (Mus musculus [43]): 20; Weight change (Mus musculus [44]): -23%; Average weight (Mus musculus [45]): 25.8 g mouse-1; Average weight (Mus musculus [46]): -3.2 g mouse-1
3 | C[C@H]1O[C@@H](n2cc(F)c(=O)[nH]c2=O)[C@H](O)[C@@H]1O [DOXIFLURIDINE] | 27 | -21 | 54 | 18 | 9 | 11 | 0.4 | 15 | 54 | 13 | 7 | 140 | 28.6 | 17 | 2 | 14 | 2.2 | 36 | -5 | 26.8 | Average weight (Mus musculus [47]): -1.4 g mouse-1; Average weight (Mus musculus [48]): -5.6 g mouse-1; Survival median (Mus musculus [24]): 15; Average weight (Mus musculus [25]): 26.2 g mouse-1; Survival median (Mus musculus [27]): 17

— ChEMBL document CHEMBL1122125, “Synthesis and in vivo antitumor activity of potential 5-fluorouracil prodrugs” (1982)
